Results reported in ChEMBL document CHEMBL1143907, “Synthesis, nicotinic acetylcholine receptor binding, and pharmacological properties of 3'-(substituted phenyl)deschloroepibatidine analogs” (Bioorg Med Chem, 2008).

Tests used:
[1] = target: Neuronal acetylcholine receptor; alpha4/beta2 (Rattus norvegicus, UniProt P09483+P12390); test: Displacement of [3H]epibatidine from alpha-4-beta-2 nAChR in rat cerebral cortex; format: tissue-based
Mus musculus [2] = test: Inhibition of nicotine-induced antinociception in sc dosed acute pain mouse model by tail flick method; format: functional
Mus musculus [3] = test: Antinociceptive activity in acute pain mouse model at 10 mg/kg, sc by hot plate method; format: functional; conditions: route subcutaneous
Outline: (§1)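 Mice were placed in a 10-cm glass cylinder on a hot plate held at 55.0 °C. Two control latencies, at least 10 min apart, were taken per mouse (normal 8–12 s). The endpoint was a jump or paw lick, and animals were tested 5 min after sc injection. Response was expressed as %MPE from test, control and maximum latencies. ED50 values are given with confidence limits, or as percent effect at a dose.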

Mus musculus [4] = test: Effect on rectal temperature in mouse at 500 […], sc; format: functional; conditions: route subcutaneous
Outline: (§2)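 Rectal temperature was read with a thermistor probe inserted 24 mm, just before and at several times after sc saline or analog. The pre/post difference was calculated per mouse. Laboratory ambient temperature was 21–24 °C.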

Mus musculus [5] = test: Inhibition of nicotine-induced antinociception in sc dosed acute pain mouse model by hot plate method; format: functional
[6] = target: Neuronal acetylcholine receptor subunit alpha-7 (Rattus norvegicus, UniProt Q05941); test: Displacement of [125I]iodoMLA from alpha-7 nAChR in rat cerebral cortex; format: tissue-based
Mus musculus [7] = test: Antinociceptive activity in acute pain mouse model at 10 mg/kg, sc by tail flick method; format: functional; conditions: route subcutaneous
Outline: (§3)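 Mice, tail-flick assay: heat lamp aimed at the tail, with latency to flick recorded. Each mouse's baseline (2–4 s) was taken before treatment, and test latency was taken after sc dosing. Response was expressed as %MPE = [(test−control)/(maximum latency−control)×100]. ED50 values are reported with confidence limits, or as percent effect at the individual dose.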

Mus musculus [8] = test: Inhibition of nicotine-induced antinociception in acute pain mouse model at 10 ug/kg, sc by tail flick method; format: functional; design: scale not given: the % may be the effect or the level left
Mus musculus [9] = test: Inhibition of nicotine-induced antinociception in acute pain mouse model at 10 ug/kg, sc by hot plate method; format: functional; design: scale not given: the % may be the effect or the level left
Mus musculus [10] = test: […] in mouse assessed as inhibition of nicotin induced hypothermia at 10 mg/kg, sc; format: functional; design: scale not given: the % may be the effect or the level left; conditions: route subcutaneous
Mus musculus [11] = test: Effect on rectal temperature in mouse at 1000 […], sc; format: functional; conditions: route subcutaneous; outline: as §2
Mus musculus [12] = test: Effect on locomotor activity in sc dosed mouse assessed as spontaneous activity; format: functional
Outline: (§4)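 Mice were placed in individual photocell activity cages 5 min after sc saline (0.9%) or analog. Photobeam interruptions (two banks of eight cells) were counted over the next 10 min. Data are the number of interruptions, and ED50 is reported with confidence limits or as percent effect at a dose.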

Mus musculus [13] = test: Antinociceptive activity in sc dosed acute pain mouse model by tail flick method; format: functional; outline: as §3
Mus musculus [14] = test: Antinociceptive activity in sc dosed in acute pain mouse model by hot plate method; format: functional; outline: as §1
Mus musculus [15] = test: Agonist activity in sc dosed mouse assessed as induction of hypothermia
Mus musculus [16] = test: Effect on rectal temperature in mouse at 100 […], sc; format: functional; conditions: route subcutaneous; outline: as §2
Mus musculus [17] = test: Effect on rectal temperature in mouse at 10000 µg/kg, sc; conditions: route subcutaneous
Mus musculus [18] = test: Inhibition of nicotine-induced antinociception in acute pain mouse model at 100 ug/kg, sc by hot plate method; format: functional; design: scale not given: the % may be the effect or the level left
Mus musculus [19] = test: Antinociceptive activity in acute pain mouse model at 20 mg/kg, sc by tail flick method; format: functional; conditions: route subcutaneous; outline: as §3
Mus musculus [20] = test: Antinociceptive activity in acute pain mouse model at 20 mg/kg, sc by hot plate method; format: functional; conditions: route subcutaneous; outline: as §1
Mus musculus [21] = test: Inhibition of nicotine-induced antinociception in acute pain mouse model at 1000 ug/kg, sc by hot plate method; format: functional; design: scale not given: the % may be the effect or the level left
Mus musculus [22] = test: […] in mouse assessed as inhibition of nicotin induced hypothermia at 20 mg/kg, sc; format: functional; design: scale not given: the % may be the effect or the level left; conditions: route subcutaneous
[23] = target: Neuronal acetylcholine receptor subunit alpha-7 (Rattus norvegicus) (UniProt Q05941); test: Displacement of [125I]iodoMLA from alpha-7 nAChR in rat cerebral cortex at 50 nM; format: tissue-based
Mus musculus [24] = test: Effect on rectal temperature in mouse at 2000 […], sc; format: functional; conditions: route subcutaneous; outline: as §2
Mus musculus [25] = test: Effect on rectal temperature in mouse at 5000 […], sc; format: functional; conditions: route subcutaneous; outline: as §2
Mus musculus [26] = test: Inhibition of nicotine-induced antinociception in acute pain mouse model at 2000 ug/kg, sc by hot plate method; format: functional; design: scale not given: the % may be the effect or the level left
Mus musculus [27] = test: Effect on rectal temperature in mouse at 20 mg/kg, sc; format: functional; conditions: route subcutaneous; outline: as §2
Mus musculus [28] = test: Effect on locomotor activity in mouse assessed as spontaneous activity at 10 mg/kg, sc; format: functional; conditions: route subcutaneous; outline: as §4
Mus musculus [29] = test: Effect on rectal temperature in mouse at 10 mg/kg, sc; format: functional; conditions: route subcutaneous; outline: as §2
Mus musculus [30] = test: Antinociceptive activity in acute pain mouse model at 15 mg/kg, sc by hot plate method; format: functional; conditions: route subcutaneous; outline: as §1

Neuronal acetylcholine receptor subunit alpha-7, sequence (Q05941 whole entry): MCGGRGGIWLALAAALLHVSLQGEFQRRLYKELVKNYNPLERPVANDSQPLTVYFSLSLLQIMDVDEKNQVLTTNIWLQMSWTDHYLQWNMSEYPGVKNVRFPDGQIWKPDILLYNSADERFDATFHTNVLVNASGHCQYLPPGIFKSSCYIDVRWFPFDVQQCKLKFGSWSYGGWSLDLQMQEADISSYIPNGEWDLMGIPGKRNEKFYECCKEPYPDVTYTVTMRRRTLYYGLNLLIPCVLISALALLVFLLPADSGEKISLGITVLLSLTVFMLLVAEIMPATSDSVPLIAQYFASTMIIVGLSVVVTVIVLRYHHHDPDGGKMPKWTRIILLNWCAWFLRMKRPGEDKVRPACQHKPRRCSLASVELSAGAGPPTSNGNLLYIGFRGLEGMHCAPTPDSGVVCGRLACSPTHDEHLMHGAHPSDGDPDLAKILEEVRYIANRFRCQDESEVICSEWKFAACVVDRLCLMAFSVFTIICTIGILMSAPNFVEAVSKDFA
Neuronal acetylcholine receptor; alpha4/beta2, sequence (P09483 whole entry): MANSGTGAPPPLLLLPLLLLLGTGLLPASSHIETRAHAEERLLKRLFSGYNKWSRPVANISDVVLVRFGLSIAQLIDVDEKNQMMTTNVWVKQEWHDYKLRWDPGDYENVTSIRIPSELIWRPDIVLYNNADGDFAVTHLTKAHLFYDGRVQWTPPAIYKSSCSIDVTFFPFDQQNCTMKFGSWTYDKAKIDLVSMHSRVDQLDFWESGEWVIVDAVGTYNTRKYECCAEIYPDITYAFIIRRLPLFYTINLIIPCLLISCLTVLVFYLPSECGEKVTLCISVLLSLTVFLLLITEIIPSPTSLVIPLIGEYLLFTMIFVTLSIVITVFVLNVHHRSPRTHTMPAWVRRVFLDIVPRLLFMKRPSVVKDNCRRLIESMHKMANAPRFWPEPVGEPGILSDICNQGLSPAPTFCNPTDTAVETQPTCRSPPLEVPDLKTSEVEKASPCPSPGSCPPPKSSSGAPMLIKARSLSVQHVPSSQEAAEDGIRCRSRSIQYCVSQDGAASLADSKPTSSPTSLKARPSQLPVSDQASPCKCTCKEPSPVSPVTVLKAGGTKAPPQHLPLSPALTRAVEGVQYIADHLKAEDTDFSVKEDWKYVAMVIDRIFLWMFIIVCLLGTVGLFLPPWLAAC
Neuronal acetylcholine receptor; alpha4/beta2, sequence (P12390 whole entry): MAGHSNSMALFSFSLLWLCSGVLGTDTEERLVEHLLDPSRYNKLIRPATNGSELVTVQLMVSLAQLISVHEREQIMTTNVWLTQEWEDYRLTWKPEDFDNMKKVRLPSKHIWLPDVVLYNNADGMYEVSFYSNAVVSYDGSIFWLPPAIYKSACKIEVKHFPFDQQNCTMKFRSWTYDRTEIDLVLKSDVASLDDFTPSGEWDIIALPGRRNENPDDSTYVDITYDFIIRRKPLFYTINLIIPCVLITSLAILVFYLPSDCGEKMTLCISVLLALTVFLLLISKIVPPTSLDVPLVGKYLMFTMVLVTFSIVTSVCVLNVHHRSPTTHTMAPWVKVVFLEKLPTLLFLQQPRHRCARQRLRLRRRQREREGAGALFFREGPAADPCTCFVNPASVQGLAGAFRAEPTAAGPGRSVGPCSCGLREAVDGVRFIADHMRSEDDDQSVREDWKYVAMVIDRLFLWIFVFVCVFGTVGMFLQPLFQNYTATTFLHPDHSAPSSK
Neuronal acetylcholine receptor subunit alpha-7 (Rattus norvegicus), sequence (Q05941 whole entry): as the sequence (Q05941 whole entry) above

| SMILES | Ki [1] [nM] | AD50 (Mus musculus [2]) [µg/kg] | Activity (Mus musculus [3]) [%] | AD50 (Mus musculus [5]) [µg/kg] | Ki [6] [nM] | Activity (Mus musculus [7]) [%] | Activity (Mus musculus [11]) [%] | ED50 (Mus musculus [12]) [µg/kg] | ED50 (Mus musculus [15]) [µg/kg] | other results |
| --- | --- | --- | --- | --- | --- | --- | --- | --- | --- | --- |
| Cl.O=[N+]([O-])c1cccc(-c2cc(C3CC4CCC3N4)cnc2F)c1 (racemic) | 0.053 | 0.2 | 20 | 130 | – | – | – | – | – | Activity (Mus musculus [4]): 5% |
| Clc1ccc(-c2cncc(C3CC4CCC3N4)c2)cc1 (configuration not stated) | 0.21 | – | 11 | – | > 2000 | 1 | 5 | 10500 | – | Activity (Mus musculus [8]): 0%; Activity (Mus musculus [9]): 0%; Activity (Mus musculus [10]): 2% |
| CN1CCC[C@@H]1c1cccnc1 [R-NICOTINE] | – | – | – | – | – | – | – | 500 | 1000 | ED50 (Mus musculus [13]): 1300 µg/kg; ED50 (Mus musculus [14]): 650 µg/kg |
| Cl.Fc1ccc(-c2cc(C3CC4CCC3N4)cnc2F)cc1 (racemic) | 0.029 | 0.5 | 15 | 230 | – | – | – | – | – | Activity (Mus musculus [16]): 0% |
| c1cnc2cc3c(cc2n1)[C@@H]1CNC[C@H]3C1 [VARENICLINE] | – | 0.2 | 10 | 470 | – | 11 | – | 2100 | 2800 | Activity (Mus musculus [17]): 0% |
| c1cncc(C2CC3CCC2N3)c1 (configuration not stated) [DESCHLOROEPIBATIDINE] | – | – | – | – | – | – | – | – | – | ED50 (Mus musculus [13]): 2 µg/kg |
| Cl.Cl.O=[N+]([O-])c1ccc(-c2cncc(C3CC4CCC3N4)c2)cc1 (racemic) | 0.34 | 47 | 26 | – | > 2000 | 1 | – | 660 | 2900 | Activity (Mus musculus [18]): 10%; Activity (Mus musculus [16]): 0% |
| Cl.Cl.Cl.Clc1cccc(-c2cncc(C3CC4CCC3N4)c2)c1 (racemic) | 0.17 | 0.01 | – | – | > 2000 | – | 0 | 3800 | – | Activity (Mus musculus [19]): 1%; Activity (Mus musculus [20]): 10%; Activity (Mus musculus [21]): 0%; Activity (Mus musculus [22]): 0% |
| Cl.Cl.c1ccc(-c2cncc(C3CC4CCC3N4)c2)cc1 (racemic) | 0.5 | 300 | 30 | – | – | 6 | 0 | 500 | 1500 | Activity [23]: 7%; Activity (Mus musculus [21]): 10% |
| Cl.Cl.O=[N+]([O-])c1cccc(-c2cncc(C3CC4CCC3N4)c2)c1 (racemic) | 0.17 | – | – | – | > 2000 | – | – | 2500 | 37600 | Activity (Mus musculus [19]): 5%; Activity (Mus musculus [20]): 21%; Activity (Mus musculus [24]): 0% |
| Cl.Fc1ncc(C2CC3CCC2N3)cc1-c1cccc(Cl)c1 (racemic) | 0.073 | 12 | 14 | 450 | – | – | 0 | – | – | – |
| Cl.Nc1cccc(-c2cncc(C3CC4CCC3N4)c2)c1 (racemic) | 1.16 | – | – | – | > 2000 | – | – | 1500 | 3800 | ED50 (Mus musculus [13]): 6 µg/kg; ED50 (Mus musculus [14]): 650 µg/kg |
| Clc1ccc(C2CC3CCC2N3)cn1 (racemic) [EPIBATIDINE] | – | – | – | – | – | – | – | 1 | 4 | ED50 (Mus musculus [13]): 6 µg/kg; ED50 (Mus musculus [14]): 4 µg/kg |
| Cl.Nc1ccc(-c2cc(C3CC4CCC3N4)cnc2F)cc1 (racemic) | 0.095 | 5 | 10 | 1800 | – | – | – | – | – | Activity (Mus musculus [25]): 0% |
| Cl.Nc1cccc(-c2cc(C3CC4CCC3N4)cnc2F)c1 (racemic) | – | 9 | 4 | 820 | – | – | – | – | – | Activity (Mus musculus [25]): 5% |
| Cl.Nc1ccc(-c2cncc(C3CC4CCC3N4)c2)cc1 (racemic) | 0.34 | 1 | 10 | – | > 2000 | 6 | – | – | – | Activity (Mus musculus [26]): 45%; Activity (Mus musculus [10]): 0%; Activity (Mus musculus [27]): 0%; Activity (Mus musculus [28]): 15% |
| Cl.Fc1cccc(-c2cc(C3CC4CCC3N4)cnc2F)c1 (racemic) | 0.087 | 5 | – | – | – | – | 0 | – | – | Activity (Mus musculus [21]): 2% |
| Cl.Cl.Fc1cccc(-c2cncc(C3CC4CCC3N4)c2)c1 (racemic) | 0.2 | 3.1 | 8 | 3000 | > 2000 | 2 | – | 5000 | – | Activity (Mus musculus [10]): 0%; Activity (Mus musculus [29]): 0% |
| Cl.O=[N+]([O-])c1ccc(-c2cc(C3CC4CCC3N4)cnc2F)cc1 (racemic) | 0.009 | 3 | 10 | 120 | – | – | 0 | – | 3500 | – |
| COc1cccc(-c2cc(C3CC4CCC3N4)cnc2F)c1.Cl (racemic) | – | 8 | 8 | 2000 | – | – | – | – | – | – |
| Fc1ccc(-c2cncc(C3CC4CCC3N4)c2)cc1 (configuration not stated) | 0.15 | 13 | 13 | – | > 2000 | 3 | 0 | 3000 | – | Activity (Mus musculus [18]): 10%; Activity (Mus musculus [10]): -1.6% |
| Cl.Fc1ncc(C2CC3CCC2N3)cc1-c1ccccc1 (racemic) | – | 500 | – | 1200 | > 2000 | – | – | – | – | Activity (Mus musculus [30]): 4% |
| COc1cccc(-c2cncc(C3CC4CCC3N4)c2)c1.Cl.Cl (racemic) | – | – | 20 | – | > 2000 | 1 | – | 2900 | – | Activity (Mus musculus [8]): 0%; Activity (Mus musculus [9]): 0%; Activity (Mus musculus [10]): 0%; Activity (Mus musculus [29]): 0% |
| Cl.Fc1ncc(C2CC3CCC2N3)cc1-c1ccc(Cl)cc1 (racemic) | 0.044 | 0.3 | 7 | 260 | – | – | 0 | – | – | Activity (Mus musculus [28]): 5% |
